Measured values reported in ChEMBL document CHEMBL1773014, “Cytotoxic pentacyclic and tetracyclic aromatic sesquiterpenes from Phomopsis archeri” (J Nat Prod, 2011).
In brackets after ≈: the same amount, converted by molar mass.

Key:
Plasmodium falciparum = test: Antimalarial activity against multidrug-resistant Plasmodium falciparum K1 assessed as reduction in uptake of [3H]-hypoxanthine by microculture radioisotope technique; format: functional, organism-based
Method in brief: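 P. falciparum K1 (multidrug-resistant) cultured by the Trager–Jensen method and tested in vitro by microculture radioisotope technique. Parasite growth read as [3H]-hypoxanthine uptake. IC50 taken as the concentration giving 50% reduction in growth. Dihydroartemisinin served as the reference standard.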

[1] = Cytotoxicity against human KKU-M213 cells by sulforhodamine B assay; format: functional, cell-based
[2] = Cytotoxicity against human KKU-M214 cells by sulforhodamine B assay; format: functional, cell-based
KB = test: Cytotoxicity against human KB cells by sulforhodamine B assay; format: functional, cell-based
[3] = tested on: Mycobacterium tuberculosis; test: Antimycobacterial activity against Mycobacterium tuberculosis H37Ra by microplate alamar blue assay; format: functional
[4] = Cytotoxicity against human KKU100 cells by sulforhodamine B assay; format: functional, cell-based
[5] = Cytotoxicity against human KKU-M139 cells by sulforhodamine B assay; format: functional, cell-based
[6] = Cytotoxicity against human KKU-M156 cells by sulforhodamine B assay; format: functional, cell-based

Row | SMILES | IC50 (Plasmodium falciparum) | IC50 [1] [µg/mL] | IC50 [2] [µg/mL] | IC50 (KB) [µg/mL] | MIC [3] [µg/mL] | IC50 [4] [µg/mL] | IC50 [5] [µg/mL] | IC50 [6] [µg/mL]
1 | C[C@H]1[C@@H](O)O[C@@H]2O[C@@]3(C)CC[C@H]4[C@H](C)CC[C@@H]1[C@@]24OO3 [ARTENIMOL] | 4.4 nM |  |  |  |  |  |  | 
2 | Cc1c2ccncc2c(C)c2c1[nH]c1ccccc12 [ELLIPTECINE] |  | 0.3 (≈ 1.22 µM) | 0.21 (≈ 0.853 µM) | 0.19 (≈ 0.771 µM) |  |  |  | 
3 | NNC(=O)c1ccncc1 [ISONIAZID] |  |  |  |  | 0.23 (≈ 1.68 µM) |  |  | 
4 | CC(=O)O[C@H]1CC[C@]2(C)[C@H]3Cc4c(O)cc5c(c4O[C@@]3(C)CC[C@H]2C1(C)C)COC5=O [KAMPANOL A] |  | 19.6 (≈ 45.7 µM) | > 20 |  |  | > 20 | > 20 | > 20
5 | CC1(C)[C@@H](O)CC[C@]2(C)[C@H]3Cc4c(O)cc5c(c4O[C@@]3(C)CC[C@@H]12)COC5=O [PHOMOARCHERIN A] | > 20 µg/mL | 16.6 (≈ 43 µM) | > 20 | 42.1 (≈ 109 µM) | > 200 | > 20 | > 20 | > 20
6 | CC1(C)C(=O)CC[C@]2(C)[C@H]3Cc4c(O)cc5c(c4O[C@@]3(C)CC[C@@H]12)COC5=O [PHOMOARCHERIN B] | 0.79 µg/mL | > 20 | 5 (≈ 13 µM) | 9.4 (≈ 24.4 µM) | 50 (≈ 130 µM) | 8 (≈ 20.8 µM) | 0.1 (≈ 0.26 µM) | 2 (≈ 5.2 µM)
7 | Cc1cc(O)c2c(c1C=O)O[C@@]1(C)CC[C@H]3C(C)(C)C(=O)CC[C@]3(C)[C@H]1C2 [PHOMOARCHERIN C] |  | 15.4 (≈ 41.6 µM) | 18.8 (≈ 50.7 µM) |  |  | 8.9 (≈ 24 µM) | 8.9 (≈ 24 µM) | 18 (≈ 48.6 µM)
